Measured values as given in ChEMBL document CHEMBL5724801, “EUbOPEN Chemogenomics Library - Multiplex” (2024).
Values joined by “and” are separate entries in the source; they are usually repeats but may differ in a detail not shown here. Equal values may be shown once.

Test system: HEK-293T
Test: Multiplex assay against HEK293T
Format: toxicity, cell-based
Conditions: human
Summary of the method: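 Hoechst33342, BioTracker Green Microtubule Cytoskeleton Dye, MitoTracker Red and Annexin V Alexa Fluor 680 were added to live cells at seeding, and imaging on a CQ1 microscope at 37°C and 5% CO2 followed compound addition. Gating by CellPathfinder machine learning separated cells into Hoechst high-intensity objects or normal cells, then normal cells into healthy, pyknosed or fragmented nuclei, then pyknosed cells into mitotic or apoptotic. Per cents of healthy-nucleus cells are reported for the tubulin, mitochondrial-mass and membrane-permeability phenotypes.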

[1] = 12 h, 1 µM, compound concentration 1 uM
[2] = 12 h, 10 µM, compound concentration 10 uM
[3] = 24 h, 1 µM, compound concentration 1 uM
[4] = 24 h, 10 µM, compound concentration 10 uM
[5] = 48 h, 1 µM, compound concentration 1 uM
[6] = 48 h, 10 µM, compound concentration 10 uM

For O=c1cccc2n1C[C@@H]1CNC[C@H]2C1 [CYTISINICLINE], the “Population Apoptotic (%)” value [1] was 13.38% and 21.1%, the “Population Fragmented Nuclei (%)” value [1] was 1.29% and 6.54% and the “Population Healthy Nuclei (%)” value [1] was 52.75% and 22.22%. For the same compound, the “Population Hoechst High Intensity Objects (%)” value [1] was 0.64% and 0%, the “Population Membrane Permeable-Phenotype (%)” value [1] was 0.61% and 0% and the “Population Mitochondria Different-Phenotype (%)” value [1] was 39.26% and 17.65%. For the same compound, the “Population Mitotic Cells (%)” value [1] was 86.62% and 78.9%, the “Population Normal (%)” value [1] was 99.36% and 100% and the “Population Pyknosed Nuclei (%)” value [1] was 45.95% and 71.24%. For the same compound, the “Total Cell Count” value [1] was 311 and 153, the “Population Apoptotic (%)” value [2] was 15.45% and 10.14% and the “Population Fragmented Nuclei (%)” value [2] was 3.17% and 4.62%. For the same compound, the “Population Hoechst High Intensity Objects (%)” value [2] was 0%, the “Population Membrane Permeable-Phenotype (%)” value [2] was 0.66% and 0% and the “Population Mitochondria Different-Phenotype (%)” value [2] was 17.11% and 7.41%. The “Population Mitotic Cells (%)” value [2] was 84.55% and 89.86%, the “Population Normal (%)” value [2] was 100% and the “Population Pyknosed Nuclei (%)” value [2] was 43.31% and 79.77%. The “Total Cell Count” value [2] was 284 and 173, the “Population Apoptotic (%)” value [3] was 15.52% and 25.56% and the “Population Fragmented Nuclei (%)” value [3] was 1.39% and 3.33%. For the same compound, the “Population Healthy Nuclei (%)” value [3] was 75.5% and 36.67%, the “Population Hoechst High Intensity Objects (%)” value [3] was 0.2% and 0% and the “Population Membrane Permeable-Phenotype (%)” value [3] was 1.32% and 5.45%. The “Population Mitochondria Different-Phenotype (%)” value [3] was 17.41% and 14.55%, the “Population Mitotic Cells (%)” value [3] was 84.48% and 74.44% and the “Population Normal (%)” value [3] was 99.8% and 100%. For the same compound, the “Population Pyknosed Nuclei (%)” value [3] was 23.11% and 60%, the “Population Tubulin-Different-Phenotype (%)” value [3] was 11.08% and 16.36% and the “Population Apoptotic (%)” value [4] was 18.82% and 14.41%. The “Population Fragmented Nuclei (%)” value [4] was 2.13% and 5.14%, the “Population Healthy Nuclei (%)” value [4] was 81.43% and 42.99% and the “Population Hoechst High Intensity Objects (%)” value [4] was 0%. For the same compound, the “Population Membrane Permeable-Phenotype (%)” value [4] was 0.24% and 0%, the “Population Mitochondria Different-Phenotype (%)” value [4] was 15.44% and 7.61% and the “Population Mitotic Cells (%)” value [4] was 81.18% and 85.59%. The “Population Normal (%)” value [4] was 100%, the “Population Tubulin-Different-Phenotype (%)” value [4] was 7.6% and 1.09% and the “Total Cell Count” value [4] was 517 and 214. For the same compound, the “Population Fragmented Nuclei (%)” value [5] was 2.45% and 3.98%, the “Population Healthy Nuclei (%)” value [5] was 88.37% and 61.69% and the “Population Hoechst High Intensity Objects (%)” value [5] was 0%. For the same compound, the “Population Membrane Permeable-Phenotype (%)” value [5] was 2.27% and 1.61%, the “Population Mitochondria Different-Phenotype (%)” value [5] was 16.42% and 20.97% and the “Population Mitotic Cells (%)” value [5] was 94.29% and 66.67%. For the same compound, the “Population Normal (%)” value [5] was 100%, the “Population Apoptotic (%)” value [6] was 9.77% and 19.7% and the “Population Fragmented Nuclei (%)” value [6] was 5.36% and 2.25%. For the same compound, the “Population Healthy Nuclei (%)” value [6] was 85.61% and 79.15%, the “Population Hoechst High Intensity Objects (%)” value [6] was 0.14% and 0% and the “Population Membrane Permeable-Phenotype (%)” value [6] was 5.39% and 1.78%. For the same compound, the “Population Mitochondria Different-Phenotype (%)” value [6] was 8.88% and 16.01%, the “Population Mitotic Cells (%)” value [6] was 90.23% and 80.3% and the “Population Normal (%)” value [6] was 99.86% and 100%. For the same compound, the “Population Pyknosed Nuclei (%)” value [6] was 9.03% and 18.59%.
